Sampled rows, rich in hits. Any-hit rate of the full collection: about 1.9%.
PP5 primary – blocks human protein phosphatase 5 activity. 320,000 compounds, 0.18% hits. purified PP5c, OMFP substrate fluorescence. inhibition, % at 6.7 µM. P53041;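 active = inhibition above the campaign's mean inhibition across all tested compounds plus 3 SD, cut at about 9.5% in these data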;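 also: 0% = DMSO only and 100% = 100 µM cantharidin control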
PP1 inh – PP1-alpha (human) inhibition in PP5 counter-screen | P62136 | 320,000 compounds, 0.9% hits | inhibition, % at 6.7 µM | AID 2235 | purified PP1alpha, OMFP fluorescence;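 active = inhibition above the mean inhibition of all tested compounds plus 3 SD, computed separately for each screening campaign, cut at about 15% in these data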
STEP block – inhibitors of human striatal-enriched phosphatase STEP; inhibition, % at 20 µM; recombinant STEP, OMFP fluorogenic substrate, fluorescence; 360,000 compounds, 0.25% hits; P54829;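 active = inhibition at 20 µM, scaled per plate between control wells, above about 37%, limit read from the data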;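 also: 0% = DMSO with enzyme and substrate and 100% = substrate only without enzyme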
Target sequence (P54829 whole entry, looked up): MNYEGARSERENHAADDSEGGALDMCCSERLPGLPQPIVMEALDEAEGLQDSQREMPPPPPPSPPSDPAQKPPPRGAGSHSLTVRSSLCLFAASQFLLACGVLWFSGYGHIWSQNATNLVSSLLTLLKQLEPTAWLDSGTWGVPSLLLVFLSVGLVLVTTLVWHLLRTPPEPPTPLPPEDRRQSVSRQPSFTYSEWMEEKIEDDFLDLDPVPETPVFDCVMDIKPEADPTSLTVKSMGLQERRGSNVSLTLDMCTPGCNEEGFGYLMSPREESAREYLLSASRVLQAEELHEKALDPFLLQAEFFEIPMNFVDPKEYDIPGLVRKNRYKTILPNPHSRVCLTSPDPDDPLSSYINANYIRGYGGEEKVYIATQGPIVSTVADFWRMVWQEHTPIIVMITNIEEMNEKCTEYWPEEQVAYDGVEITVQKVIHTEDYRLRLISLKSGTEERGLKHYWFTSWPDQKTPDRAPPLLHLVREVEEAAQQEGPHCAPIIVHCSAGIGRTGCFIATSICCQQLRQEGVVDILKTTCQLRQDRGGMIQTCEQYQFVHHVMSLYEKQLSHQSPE
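medium = Bis-Tris buffer pH 6.0, 2.5 mM DTT, 0.005% Tween 20 | test system = STEP (striatal-enriched tyrosine phosphatase) enzyme, cell-free | measure = normalized % inhibition | compound dosing = 20 µM, 1% DMSO | also added = 25 µM OMFP | schedule = reaction 20 min, ambient temperature | measured by = fluorescence read at 480 nm ex / 540 nm em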
Scp1 inh – blocks human Scp-1 phosphatase activity. Q9GZU7. Recombinant Scp1, phosphopeptide, malachite green phosphate absorbance. inhibition, % at 20 µM. 340,000 compounds, 0.88% hits. AID 493091;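 active = inhibition above about 50% at 20 µM, limit read from the data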;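 also: plate controls were DMSO wells with enzyme for no effect and wells lacking enzyme for full effect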
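Test system: SCP-1 phosphatase catalytic domain, residues 76-261 | Compound dosing: One concentration, 20 µM, with 1.0% DMSO | Schedule: 45 min room-temperature reaction, 5 min colour, 30 min stabiliser | Detection: Absorbance at 630 nm | Read-out basis: % inhibition of SCP-1 phosphate liberation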
LMPTP inh – LMPTP (human) inhibition; AID 651560; inhibition, % at 20 µM; recombinant LMPTP-A, OMFP fluorogenic substrate, fluorescence intensity; 360,000 compounds, 0.22% hits;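 active = compounds that cut the enzyme signal by at least half of the control window in the single-dose screen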;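 also: plate controls were DMSO wells with enzyme plus substrate for no effect and substrate without enzyme for full effect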
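Test system: LMPTP-A, protein tyrosine phosphatase of low molecular weight; Input: 0.625 nM enzyme; Incubation: 50 min dark incubation at room temperature; Signal: endpoint fluorescence intensity from OMFP dephosphorylation; Read-out basis: % inhibition versus control wells.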
PP1 confirm – confirmation of human PP1 phosphatase inhibitors; shares compounds with PP1 inh; purified PP1alpha, OMFP substrate fluorescence; inhibition, % at 6.7 µM; 1,900 compounds, 52% hits; AID 2358;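 active = mean PP1 inhibition above a set limit taken from the earlier primary screen, cut at about 15% in these data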
PP5 counter – inhibits human PP5 phosphatase in PP1 counter-screen | shares compounds with PP1 inh | purified PP5c, OMFP fluorescence | inhibition, % at 6.7 µM | 1,900 compounds, 4% hits;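 active = mean PP5 inhibition over triplicate wells above about 9.5% taken from the earlier PP1 screen, limit read from the data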
* marks the source's active call; other numbers are inactive results; / = not tested or not shown.

SMILES | PP5 primary | PP1 inh | STEP block | Scp1 inh | LMPTP inh | PP1 confirm | PP5 counter
Cc1cc2c(cc1C)-n1nnnc1C(N(C)CCc1ccccc1)C(=O)N2 (stereo not drawn) | / | / | / | / | 0 | / | /
Cc1ccc(CN2CCN(/N=C/c3cc(Br)ccc3O)CC2)cc1 | 3 | 35* | 2 | -2 | 3 | -4 | -7
CCCCCCCCCCOC(=O)Cn1c(COc2ccc(Cl)cc2)[n+](C)c2ccccc21 | 6 | 48* | 7 | 18 | 6 | 21* | 2
CCCOc1ccc(C2C(C(=O)c3cc4ccccc4o3)=C(O)C(=O)N2c2cc(C)on2)cc1OC (stereo not drawn) | 5 | 33* | 8 | -19 | 26 | 37* | -1
CCc1ccc(OCC(=O)NC(=S)Nc2cccc(CO)c2)c(Br)c1 | 3 | 1 | 1 | -9 | 1 | / | /
CCN1CCN(Cc2ccc(NC(=O)c3ccc(C)c(NC(=O)C4=NN(c5ccccc5)C(=O)C4)c3)cc2C(F)(F)F)CC1 | 3 | 18* | 6 | 6 | 1 | 1 | -2
Cc1ccc(S(=O)(=O)NC(=O)c2ccccc2F)cc1 | 0 | -5 | 2 | -8 | -3 | / | /
COC(=O)CCC(=O)OC1(C)C(=O)C=C2C=C(C3CC3)N(Cc3ccc(OC)cc3)C=C2C1=O (stereo not drawn) | 8 | 4 | 2 | -2 | 3 | / | /
CCn1c(=O)c2c3c(sc2n2c(SCc4ccc(F)cc4)nnc12)CCCC3 | 1 | -3 | -2 | -9 | 3 | / | /
CCOc1ccc(S(=O)(=O)NCCC(=O)N2CC(C)CC(C)C2)cc1 (stereo not drawn) | -1 | 79* | 2 | -1 | 1 | -6 | -5
CCNC(=O)C1(C)CCN(C(=O)c2cc(F)ccc2C)C1 (stereo not drawn) | / | / | -3 | / | -1 | / | /
O=C(OCC1OC(n2ncc(=O)[nH]c2=O)C(OC(=O)c2ccccc2)C1OC(=O)c1ccccc1)c1ccccc1 (stereo not drawn) | 2 | 24* | -1 | -7 | 5 | 22* | 4
Cc1sc(NC(=O)CSc2nnc(-c3ccccc3)o2)c(C#N)c1C | -1 | 0 | 2 | -7 | 0 | / | /
O=C(CC1S/C(=N/N=C/c2c[nH]c3ccc(OCc4ccccc4)cc23)NC1=O)Nc1ccccc1 (stereo not drawn) | 3 | 24* | 1 | 0 | 1 | 24* | -6
COc1ccc(CNCC(O)COc2ccc(C(C)(C)c3ccccc3)cc2)cc1 (stereo not drawn) | 3 | 24* | 4 | -3 | 2 | 12 | 3
C[C@H]1c2cccc(O)c2C(O)=C2C(=O)C3(O)C(O)=C(C(N)=O)C(=O)[C@@H](N(C)C)[C@@H]3[C@@H](O)[C@@H]21 (stereo partly drawn) | 3 | 2 | -2 | -14 | 1 | / | /
Cc1ccc(-c2ccc3nnc(SCC(N)=O)n3n2)cc1 | 0 | -4 | -3 | -9 | -2 | / | /
CCC(=O)c1ccc(OCC(O)CN2CCc3ccccc3C2)cc1 (stereo not drawn) | 0 | -6 | -2 | -4 | -3 | / | /
O=C(/C=C/c1cn(-c2ccccc2)nc1-c1cccnc1)c1ccco1 | 0 | 18* | 0 | 22 | 1 | -3 | -1
O=C1CC(Sc2ncccn2)C(=O)N1c1ccccc1 (stereo not drawn) | -1 | 3 | -2 | -6 | -2 | / | /
Cc1sc2nc(CSc3ccc([N+](=O)[O-])c(C(F)(F)F)c3)[nH]c(=O)c2c1C | 1 | 27* | -1 | 3 | -1 | 9 | -2
CC(=O)C1=C(O)C(=O)N(c2ccc(Br)cc2)C1c1ccc(Br)cc1 (stereo not drawn) | 4 | 24* | 2 | -11 | 0 | 23* | -3
CC(C)CC1C(=O)N(Cc2cn(CCC3OCCCO3)nn2)CCS(=O)(=O)N1Cc1ccc(-c2cccc(CO)c2)cc1 (stereo not drawn) | / | / | 0 | / | 0 | / | /
CCc1cc(=O)n2[nH]c(-c3ccccc3)c(-c3ccccc3)c2n1 | 2 | 22* | -3 | 1 | -1 | 21* | -1
CCOC(=O)C1CCN(C(=O)Nc2ccc3nc(-c4ccco4)c(-c4ccco4)nc3c2)CC1 | 5 | 31* | 68* | 67* | 80* | 10 | 6

Source: PubChem
